KCNQ1 pot: potentiates or activates the human KCNQ1 potassium channel | CHO-K1 KCNQ1, thallium flux FluxOR fluorescence; hits give high values | AID 2648 | B-score at 10 µM | P51787 | 310,000 tested, 0.35% active;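 active = fluorescence ratio B-score, a plate-corrected score, at least three library SD, with initial intensity B-score within 5 SD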
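Doses: Single concentration per compound, DMSO matched to controls | Test system: KCNQ1-transfected CHO-K1 cells | Timing: 90 min dye loading and 20 min compound exposure, both at room temperature | Measured by: Kinetic FluxOR thallium fluorescence, 10-s 1-Hz baseline, 110-s post-stimulus read | Medium: Assay buffer with matched DMSO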
KCNQ1 inh: human KCNQ1 channel inhibition. AID 2642. CHO-K1 KCNQ1, FluxOR thallium flux fluorescence; hits give high values. B-score at 10 µM. 310,000 tested, 1.3% active. P51787;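 active = compounds whose thallium flux B-score, printed positive for inhibition, exceeds three library SD while starting fluorescence stays within three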;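 also: channel opened by potassium depolarization with thallium stimulus after 20 min compound exposure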
KCNK3 block: human KCNK3 channel inhibition, primary screen; B-score at 10 µM; 340,000 tested, 0.84% active; O14649; CHO-KCNK3 thallium flux, FluxOR fluorescence; hits give low values;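 active = B-score under library mean minus 4 SD, starting fluorescence ratio at most library mean plus 5 SD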;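 also: more negative B-score means stronger inhibition of thallium flux through KCNK3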
KCC2 mod: modulators of human KCC2 chloride dependent transport. Q9H2X9. B-score of Tl+ flux slope (higher = more flux/activation; lower = inhibition) at 10 µM. KCC2 cells, thallium flux FluoZin-2 fluorescence. 190,000 tested, 2.2% active. AID 1456;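 active = thallium flux slope and its plate-corrected score both differing from the plate sample mean at a set confidence after two filtering rounds, in either direction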;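 also: slope of fluorescence scaled to starting intensity during 10 to 20 s after thallium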
hERG protect: shields human hERG channel from block by proarrhythmic agents; Q12809; CHO-hERG, FluxOR thallium flux, dofetilide IC70 present; activation (rescue from dofetilide block), less the hit threshold, % at 10 µM; 310,000 tested, 0.51% active; AID 1511;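 active = activation above the mean of controls blocked by dofetilide plus 5 SD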;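 also: thallium influx through hERG after potassium depolarization seen as dye fluorescence rise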
KCNK9 inh: inhibitors of human KCNK9 two-pore domain potassium channel; Q9NPC2; 310,000 tested, 1.2% active; B-score at 10 µM; HEK293 KCNK9, FluxOR thallium flux fluorescence; hits give low values; AID 488922;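 active = ratio B-score over 3 SD below the library mean, with starting fluorescence within 5 SD of its mean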;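 also: negative B-score means less thallium flux so channel inhibition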
* hit, by the source's call; i = inactive; / = not tested or not shown. Hits are enriched below; roughly 4.1% of the tested compounds scored in any of these assays.

SMILES | KCNQ1 pot | KCNQ1 inh | KCNK3 block | KCC2 mod | hERG protect | KCNK9 inh
O=C(O)CSc1cc(C(F)(F)F)nc(-c2ccccn2)n1 | i | i | i | 1.3 | 39* | i
Cc1ccc(NS(=O)(=O)c2cc(C(=O)Nc3cccc([N+](=O)[O-])c3)ccc2C)cc1 | i | i | i | -0.8 | -3 | -6.8*
NC(N)=NN=C(c1ccc(F)cc1)c1ccc(C(F)(F)F)cc1 | / | / | i | / | / | /
O=C(CSc1ccc(-c2ccc(Br)cc2)nn1)N1CCOCC1 | i | i | i | 0.2 | 5.0* | i
Cc1cccc(C(=O)N/N=C/c2coc3ccccc3c2=O)c1 | i | i | i | / | -13 | i
Cc1cc(SCc2cccc(C(F)(F)F)c2)nc(=O)[nH]1 | i | i | i | / | -7 | i
CCOC(=O)c1ccc(Nc2nc(-c3cccnc3)nc3ccccc23)cc1 | i | i | i | 0.066 | -7 | -7.1*
Oc1ccc(/C=N/n2cc(-c3ccccc3)[nH]c2=S)cc1 | i | i | i | 0.14 | -13 | i
N#CC1(C(N)=O)OC12CCS(=O)(=O)c1ccccc12 (stereo not given) | / | / | i | / | / | /
COc1ccccc1N(C)S(=O)(=O)c1ccc(C(=O)Nc2cc(F)ccc2C)cc1 | / | / | i | / | / | /
CN(C)c1ccc(C=c2c3ccccc3n3c2cc(-c2ccccc2)[n+]3C)cc1 | / | / | -15* | / | / | /
CCCN(CC(=O)Nc1ccccc1OC)C(=O)c1cc(-c2cccs2)nn1-c1ccccc1 | i | i | i | / | -19 | i
Cc1cc2cc3c(cc2nc1SCC(=O)O)OCCO3 | i | i | i | 0.98 | -8 | i
COC(=O)c1ccccc1NC(=O)c1ccc(COc2ccccc2)o1 | / | / | -10* | -0.47 | / | /
COC1=CC(=O)OC(c2ccco2)C1 (stereo not given) | / | / | i | / | / | /
CC1(C)[C@@H](O)CC[C@]2(C)C3C(O)C=C4[C@H]5C[C@@](C)(C(=O)O)CC[C@]5(C)CC[C@]4(C)[C@]3(C)CC[C@@H]12 (stereo not given in full) | 13* | i | / | -0.6 | -9 | i
Cc1cccn2c(/C=N/OCc3ccc(F)cc3)c(-c3ccc(Cl)cc3)nc12 | i | i | i | 0.64 | -11 | -7.8*
Cc1nn(-c2ccccc2)c(Cl)c1/C=C(\CC(=O)O)c1nc2ccccc2s1 | i | i | i | -3* | -10 | i
O=C(c1ccoc1)N1CCC2(CC1)Oc1ccc(Cl)cc1C(=O)C21CC(c2ccc(Cl)cc2)=NO1 (stereo not given) | i | 6* | i | 0.8 | -12 | i
CCOC(=O)N1CCC2CC1c1cc(-c3cccc(OC)c3)ccc12 (stereo not given) | / | / | i | / | / | /
COc1ccc(CNC(=O)c2c(O)c3cc(OC)c(OC)cc3[nH]c2=O)cc1OC | i | i | i | / | 0 | i
Cc1oc(C)c2c(=O)ccc3c(c12)OC(N)=C(C#N)C3c1ccc(F)cc1 (stereo not given) | i | 8* | i | -1.7 | -6 | i
Cc1ccccc1NC1=NC(=S)N(c2ccccc2)C12CCOC(C)(C)C2 (stereo not given) | i | i | i | 26* | -10 | i
Cn1c(=O)c(NCCO)c2c3c(cccc31)C(=O)c1ccccc1-2 | i | 25* | i | i | -47 | i
O=C1N=C(N2CCCCC2)SC1=C1CCCCC1 | i | i | i | 0.084 | -6 | i
SMILES | KCNQ1 pot | KCNQ1 inh | KCNK3 block | KCC2 mod | hERG protect | KCNK9 inh
CC1=CC(=O)N(c2cccc(C(F)(F)F)c2)C1c1ccc(Cl)cc1 (stereo not given) | i | i | i | -0.33 | -12 | -7.7*
CC(NC(=O)COC(=O)c1cc(NS(=O)(=O)c2ccc(Cl)c([N+](=O)[O-])c2)ccc1O)C1CC2CCC1C2 (stereo not given) | i | 11* | i | -0.41 | -13 | i
CC(C)(Oc1ccc(Cl)cc1)C(=O)NCC1CCCO1 (stereo not given) | i | i | i | / | -8 | i
Cc1ccc(/C=C/C(=O)Nc2ccc([N+](=O)[O-])cc2)o1 | i | i | i | / | -12 | i
CC(=O)Cc1nsc(NC(=O)c2cccs2)n1 | i | i | i | 1.2 | 12* | i
COc1ccc(C(NC(=O)CN2C(=O)NC3(CCc4ccccc43)C2=O)c2ccc(OC)cc2)cc1 (stereo not given) | / | / | i | / | / | /
Cc1ccc(-n2ncc3c(=O)n(CC(=O)N4CCCc5ccccc54)cnc32)cc1C | i | i | i | -3.4* | -6 | i
Cc1ccccc1-c1nnc(SCC(=O)N(C)C2CCS(=O)(=O)C2)n1C (stereo not given) | / | / | i | / | / | /
COC(=O)CN1C(c2ccccc2)=Nc2ccc(Cl)cc2C1c1ccccc1 (stereo not given) | i | i | i | -4* | -15 | i
COc1cccc(C2=NN(C(=O)c3ccc(C)o3)C(O)(C(F)(F)F)C2)c1 (stereo not given) | i | i | i | 0.49 | -16 | i
CCCN(CCC)S(=O)(=O)c1ccc(C(=O)Nc2nnc(CSC)o2)cc1 | i | i | i | / | -4 | i
O=c1[nH]c(C(Cl)(Cl)Cl)nc2ccc3ccccc3c12 | 25* | i | i | / | 5.1* | i
N#Cc1c(/N=C/c2cccs2)sc2c1CCCCC2 | i | 6* | i | 0.02 | -17 | i
O=C(CSc1nc(=O)n(CCCN2CCOCC2)c2c1CCCC2)Nc1ccc(Cl)cc1 | i | i | i | / | -12 | i
O=C(O)c1ccc(-n2nc(C(F)(F)F)cc2-c2cccs2)cc1 | i | i | i | / | 0 | i
CNC(=O)NC(=O)COC(=O)c1ccccc1OCc1ccccc1 | i | i | i | 0.065 | 8.3* | i
COc1ccc(C2C(C(=O)c3cccs3)=C(O)C(=O)N2c2nnc(C)s2)cc1OC (stereo not given) | i | 11* | i | -0.72 | -10 | i
COc1ccc(N=Nc2c(C)[nH]c3ccccc23)cc1 | i | i | i | / | -6 | i
Cc1cc(C)c2cc(C#N)c(N3CCCN(C(=S)NCCCN(C)C)CC3)nc2c1 | i | i | i | / | -13 | i
CCOc1ccc(CN(C)C(=O)CNC(=O)c2cc(OC)c(OC)c(OC)c2)cc1 | i | i | i | / | -2 | i
Cc1ccc(-n2[nH]c3c4c(ccc3c2=O)C(=O)c2ccccc2C4=O)cc1 | i | i | i | 0.17 | -1 | i
CN1/C(=C\C=N\NC(=O)c2ccccc2Br)C(C)(C)c2ccccc21 | i | 9* | i | -1.9 | -25 | i
CCn1c2ccccc2c2cc(NC(=O)c3ccc(=O)oc3)ccc21 | i | i | i | -2.4 | -17 | i
CCCCCNC(=O)C(C#N)c1nc2ccccc2nc1N1CCCC1 (stereo not given) | i | 7* | i | i | -13 | i
CC(=O)c1cccc(NS(=O)(=O)c2ccc3c(c2)N(C(C)=O)CCO3)c1 | i | i | i | / | -8 | i
COc1ccc(CCn2c(S)nc3ccccc3c2=O)cc1 | 8* | i | i | / | 4 | i
